SENP1 FRET inh: SENP1 (human) catalytic domain inhibition; Q9P0U3; recombinant SENP1 catalytic domain, CyPet-SUMO1-YPet FRET cleavage; inhibition, % at 10 µM; hit rate 0.21% among 360,000; AID 624204;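 active = inhibition at least 30% at 10 µM, raw YFP signal under a set limit, fluorescence ratio 0.5 to 1.5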;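 note: 0% = enzyme with DMSO and 100% = no enzyme wells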
Target sequence (Q9P0U3 419-644 limits assumed): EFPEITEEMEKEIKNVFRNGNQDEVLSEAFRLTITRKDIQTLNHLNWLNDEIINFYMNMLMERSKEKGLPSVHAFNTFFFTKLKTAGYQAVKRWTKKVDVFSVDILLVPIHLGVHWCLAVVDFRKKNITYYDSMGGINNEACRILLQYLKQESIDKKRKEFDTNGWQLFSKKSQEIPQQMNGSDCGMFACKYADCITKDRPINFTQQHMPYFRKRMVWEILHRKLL
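Assay system – human recombinant His6-tagged SENP1 catalytic domain enzyme · Input – SENP1 enzyme, 20 pM final · Buffer or medium – Tris pH 8 buffer plus EDTA, NaCl, BME, BSA, NP40, catalase · Schedule – 50 min reaction at room temperature · Technique – FRET read of cyan and yellow fluorescence · Control set – no-enzyme wells low, DMSO-plus-enzyme wells high control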
HNF4A DNA FP: change in binding of human HNF4 alpha to DNA. activity change, % at 10 µM. HNF4a-FITC DNA binding, fluorescence polarization, 1 h. P41235. hit rate 0.3% among 360,000. AID 1224865; in the data active = activity change above about 30%, passing the limit was not always enough
Rpn11 inh: blocks the human proteasome subunit Rpn11; AID 588493; human 26S proteasome, Ub4-pepOG fluorescence polarization; 20S core pre-blocked with epoxomicin; inhibition, % at 20 µM; hit rate 0.59% among 360,000; O00487;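 active = inhibition at 20 µM, scaled to each plate's controls, above about 33%, limit read from the data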
ATG4B inhibitor: inhibitors of human ATG4B cysteine protease; hit rate 0.51% among 340,000; inhibition, % at 8.33 µM; ATG4B cleavage of LC3-PLA2, NBD-HPC fluorescence, 1 h; AID 504462; Q9Y4P1
Target sequence (Q9Y4P1 whole entry, looked up): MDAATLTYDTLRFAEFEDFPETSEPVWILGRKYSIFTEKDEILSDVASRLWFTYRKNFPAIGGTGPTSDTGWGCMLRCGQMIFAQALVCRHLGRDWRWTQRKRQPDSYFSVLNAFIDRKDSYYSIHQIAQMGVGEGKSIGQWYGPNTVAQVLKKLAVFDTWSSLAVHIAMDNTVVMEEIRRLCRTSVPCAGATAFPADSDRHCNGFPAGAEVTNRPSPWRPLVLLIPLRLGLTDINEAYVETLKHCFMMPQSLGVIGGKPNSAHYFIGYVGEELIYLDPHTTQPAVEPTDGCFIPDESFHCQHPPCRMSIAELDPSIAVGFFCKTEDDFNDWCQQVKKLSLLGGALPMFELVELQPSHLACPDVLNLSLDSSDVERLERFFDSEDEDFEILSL
CSN inh: CSN deneddylation inhibition | Q92905 | Purified CSN, SCF-Nedd8-OG deneddylation, fluorescence polarization | inhibition, % at 12.5 µM | hit rate 0.38% among 360,000 | AID 651999;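 active = pattern-corrected inhibition above about 35%, with an unprinted fluorescence ratio check between 0.5 and 1.5, limit read from the data, passing the limit was not always enough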;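 note: 0% = enzyme with substrate and 100% = substrate without enzyme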
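assay system = purified human Csn5 enzyme expressed in HEK293T cells | amount = 0.24 nM enzyme | buffer or medium = Tris/NaCl/DTT buffer, pH 7.5 | reagent = 10 nM SCFSkp2-Nedd8OG | compound = one concentration, 12.5 µM, 0.25% DMSO | times = 90 min reaction at room temperature | signal = FP | read-out basis = % inhibition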
TPT1 inh: blocks Candida albicans tRNA 2'-phosphotransferase | recombinant caTPT1, FP RNA substrate dephosphorylation | inhibition, % at 5 µM | hit rate 0.81% among 300,000 | AID 1962;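 active = inhibition above the mean of all tested compounds plus 3 SD, set per screening campaign, cut at about 24% in these data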;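 note: plate controls were DMSO alone for no effect and ferristatin control at 100 nM for full effect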
caTPT1 confirm: TPT1 (C. albicans) inhibition, confirmation | shares compounds with TPT1 inh | recombinant caTPT1, fluorescence polarization, RNase T1 coupled | inhibition, % at 5 µM | hit rate 74% among 2,400;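 active = inhibition above the primary screen limit, the mean inhibition of all tested compounds plus 3 SD, cut at about 25% in these data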
RNase T1 inh: RNase T1 inhibition in TPT1 counter-screen; hit rate 83% among 2,400; inhibition, % at 5 µM; AID 2153; RNase T1 cleavage, fluorescence polarization, 1536-well; shares compounds with TPT1 inh;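 active = inhibition above the solvent-only control well mean plus 3 SD, limit set per screening run, cut at about 23% in these data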;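 note: plate controls were DMSO wells with enzyme for no effect and wells without RNase T1 for full effect; inhibitors block cleavage so intact labeled substrate keeps polarization high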
Target sequence (P00651 whole entry, looked up): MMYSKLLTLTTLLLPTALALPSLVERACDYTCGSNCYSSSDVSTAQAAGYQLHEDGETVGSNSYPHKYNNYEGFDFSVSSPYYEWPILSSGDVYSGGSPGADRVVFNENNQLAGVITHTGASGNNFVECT
PLA2 ctr: counter-screen for ATG4B inhibitors: human phospholipase A2; shares compounds with ATG4B inhibitor; purified PLA2, NBD-C6-HPC fluorescence, 45 min; inhibition, % at 8.33 µM; hit rate 66% among 1,600; AID 588402; in the data active = inhibition above about 50%
Rpn11 inh conf: Rpn11 inhibition confirmation, single concentration; shares compounds with Rpn11 inh; purified human 26S proteasome, Ub4-pepOG fluorescence polarization; proteasome pretreated with epoxomicin; inhibition, % at 20 µM; hit rate 29% among 1,900
MMP-2 counter-1: MMP-2 (human) inhibition counter-screen. shares compounds with Rpn11 inh. recombinant MMP-2, FRET peptide cleavage fluorescence. inhibition, % at 20 µM. hit rate 4% among 1,900;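 note: human MMP-2 activated beforehand with APMA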
Thrombin inh: blocks bovine thrombin, flagging nonselective RPN11 hits; inhibition, % at 20 µM; AID 602333; hit rate 13% among 1,900; shares compounds with Rpn11 inh; bovine thrombin cleavage of Ub4-pepOG, fluorescence polarization;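 active = mean inhibition at least 40% at 20 µM, or signal 3 deviations below plate average, so some actives read negative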;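 note: plate controls were thrombin with DMSO for no effect and buffer wells lacking thrombin for full effect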
CSN deneddyl val: Csn5 (human) deneddylation inhibition, single-concentration validation; shares compounds with CSN inh; Csn5 deneddylation of SCF-Nedd8OG, fluorescence polarization, 90 min; inhibition, % at 16.6 µM; hit rate 62% among 540; AID 720654; in the data active = inhibition above about 50%;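 note: 0% = DMSO with enzyme and 100% = no enzyme wells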
MMP-2 counter-2: MMP-2 (human) inhibition, counter-screen for CSN hits. shares compounds with CSN inh. recombinant MMP-2, FRET substrate fluorescence, 60 min. inhibition, % at 16.6 µM. hit rate 33% among 540;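 active = corrected plate-normalized z-score of 5 or more, or -5 or less, or inhibition of 15% or more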;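 note: plate controls were DMSO wells with enzyme for no effect and buffer wells lacking MMP-2 for full effect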
Thrombin cntr: counter-screen for CSN deneddylation inhibitors: bovine thrombin inhibition; shares compounds with CSN inh; bovine thrombin cleavage of Ub4-pepOG, fluorescence polarization; inhibition, % at 16.6 µM; hit rate 49% among 540; AID 720656;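 active = inhibition at or above a set limit, with a fluorescence interference ratio between 0.5 and a set maximum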
HNF4A confirm: change in binding of human HNF4 alpha to DNA, retest; shares compounds with HNF4A DNA FP; HNF4A-FITC DNA binding, fluorescence polarization, 1 h; activity change, % at 12.5 µM; hit rate 99% among 210; AID 1224897; call rule not given here
Starred values were filed as active, the others as inactive; . = no result shown. Compounds with a hit are over-represented: about 2% of the library has one in this group of screens. Cut-off read from the data, not from the text of the source, unless noted: active = inhibition above about 40%; inactive = the rest.

SMILES | SENP1 FRET inh | HNF4A DNA FP | Rpn11 inh | ATG4B inhibitor | CSN inh | TPT1 inh | caTPT1 confirm | RNase T1 inh | CSN deneddyl val | MMP-2 counter-2 | Thrombin cntr | others
CC1CN(c2ccccn2)C(C)CN1C(=O)C(O)(c1ccccc1)c1ccccc1 (configuration not stated) | 3 | -2 | -2 | -1 | -3 | . | . | . | . | . | .
O=C(N/N=C/c1c(O)n(-c2cccc3ccccc23)c(=O)[nH]c1=O)c1ccncc1 | -58 | 39* | . | -8 | 32 | 45* | 51* | 66* | . | . | . | HNF4A confirm=49*
CC(C)N1C(=O)/C(=C/C=C/c2ccco2)C(=O)N(Cc2ccco2)C1=O | -16 | 9 | 98* | 23 | 79* | 95* | 54* | 65* | 25 | 12 | 27* | Rpn11 inh conf=49*;MMP-2 counter-1=19;Thrombin inh=41*
O=C1NC(=O)N(Cc2ccccc2)C(=O)/C1=C/c1cnn(-c2ccccc2)c1 | . | . | . | . | . | 15 | . | . | . | . | .
COc1cccc(N2C(=O)/C(=C/c3ccc(C)o3)C(=O)NC2=S)c1 | -12 | 11 | . | 14 | 37* | 35* | 35* | 44* | 88* | 32* | 26*
CC1=NCCc2c1[nH]c1cc(O)ccc21 | -29 | -99 | -194 | -127 | -74 | -102 | . | . | . | . | .
COC(=O)C1=C(c2ccc(F)cc2OCc2ccccc2)C[C@@H]2CC[C@H]1N2C(=O)N1CCCC1 | 2 | -1 | 0 | 5 | 3 | . | . | . | . | . | .
COc1ccc(N2C(=O)C(=O)N(c3ccc(OC)cc3)P2(=O)N(CCCl)CCCl)cc1 | 0 | 4 | 1 | 6 | 5 | . | . | . | . | . | .
COc1ccc(CN2C(=O)NC(=O)/C(=C\c3ccco3)C2=O)cc1 | -12 | -6 | 44* | 8 | 62* | 80* | 33* | 47* | . | 20* | 15* | Rpn11 inh conf=122*;MMP-2 counter-1=20;Thrombin inh=22
O=c1[nH]c(=O)n(Cc2ccccc2)c(O)c1C=NCCCO | 1 | 35* | . | -6 | 31 | 48* | 62* | 76* | . | . | . | HNF4A confirm=61*
CC1(CCO)C(=O)NC(=S)NC1=O | -1 | 2 | 4 | -4 | -5 | . | . | . | . | . | .
Cc1cc(C)cc(N2C(=O)/C(=C\c3ccc(N4CCN(C)CC4)o3)C(=O)NC2=S)c1 | 76* | 121 | . | -4 | 76* | 140* | 151* | 141* | 103* | -48* | -59
C[C@@H]1CN([C@H](C)CO)C(=O)CCCn2nncc2CO[C@@H]1CN(C)C(=O)Oc1ccccc1 | -2 | 0 | -1 | . | 5 | . | . | . | . | . | .
CCN(CC)c1ccc(/C=C2/C(=O)NC(=O)N(Cc3ccco3)C2=O)cc1 | -24 | 2 | 33 | -1 | 63* | 48* | 94* | 107* | 56* | 19* | 0
COc1ccc(N2C(=O)NC(=O)/C(=C/c3ccc(N4CCOCC4)cc3)C2=O)cc1 | . | . | . | . | . | 3 | . | . | . | . | .
O=C(N/N=C/c1c(O)n(CCc2ccccc2)c(=O)[nH]c1=O)c1ccncc1 | -76 | 12 | -2 | -1 | -1 | 7 | . | . | . | . | .
O=c1[nH]c(=S)n(-c2ccccc2)c(O)c1/C=N/N1CCCCC1c1cccnc1 (configuration not stated) | -6 | 36* | . | 2 | 37* | 30* | 21 | 31* | . | . | . | HNF4A confirm=61*
COC(=O)C1=C(c2ccccc2OCc2ccccc2)C[C@@H]2CC[C@H]1N2C(=O)NCCCOC(C)C | 2 | -2 | 1 | -1 | -8 | . | . | . | . | . | .
O=C1NC(=O)N(Cc2ccc(F)cc2)C(=O)/C1=C\c1ccc(N2CCCC2)cc1 | -4 | -2 | . | -1 | 38* | 82* | 104* | 117* | 98* | 1 | 6
COc1cccc(N2C(=O)NC(=O)/C(=C/c3ccc([N+](=O)[O-])s3)C2=O)c1 | 9 | -6 | 20 | 5 | 9 | 20 | . | . | . | . | .
CCN(CC)c1ccc(/C=C2\C(=O)NC(=O)N(CC3CCCO3)C2=O)cc1 (configuration not stated) | -59 | 6 | 14 | 1 | 7 | 13 | . | . | . | . | .
C#C[C@]1(O)[C@H](O)CC2C3CC[C@H]4C[C@@H](O)CC[C@]4(C)C3CC[C@@]21C (some centres not stated) | 1 | 23 | 10 | . | -3 | . | . | . | . | . | .
COc1ccc(CN2C(=O)NC(=O)/C(=C/c3ccc([N+](=O)[O-])s3)C2=O)cc1 | -1 | 3 | 51* | 4 | 42* | 27* | 56* | 72* | 35 | 12 | 4
O=C1NC(=O)N(Cc2ccccc2)C(=O)/C1=C/C=C/c1ccco1 | -57 | 42* | . | -9 | 121* | 75* | 50* | 68* | 71* | 3 | 22*
CN(CC(=O)Nc1ccccc1-c1ccccc1)C1CCCCC1 | 0 | -5 | 1 | 73* | -7 | -1 | . | . | . | . | . | PLA2 ctr=79*
COc1ccc(/C=C2/C(=O)N(Cc3ccco3)C(=O)N(C(C)C)C2=O)cc1 | -54 | 24 | 171* | 36 | 99* | 57* | 13 | 18 | 1 | 11 | 56*
COC(=O)C1=C(c2cccc(OCc3ccccc3)c2)C[C@@H]2CC[C@H]1N2C(=O)NCc1ccccc1C(F)(F)F | -3 | -1 | 2 | 20 | -1 | . | . | . | . | . | .

Screening results deposited in PubChem by several laboratories.
